≈ marks a conversion by molar mass, not a printed value.

The nature of test [1]: Inhibition of testosterone-5-alpha-reductase at 50 ug/mL.
The test system of test [2] is Bacillus subtilis. The test can be described thus: Antimicrobial activity against Bacillus subtilis after 48 hrs by agar plate dilution method. In kind it is functional. A digest of the protocol: (§1)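 Strains cultured at 37 °C in soybean–casein digest broth; activity determined by agar plate dilution (described alongside broth microtiter dilution), read after 48 h incubation at 37 °C.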

Test [3] in a line: Inhibition of testosterone-5-alpha-reductase at 100 ug/mL.
Test [4] concerns Staphylococcus aureus. The test is described as follows: Antimicrobial activity against Staphylococcus aureus after 48 hrs by agar plate dilution method. In kind it is functional. The gist of the method:
as §1

The nature of test [5]: Inhibition of testosterone-5-alpha-reductase at 200 ug/mL.
Test [6] can be described thus: Displacement of [3H]DHT from 5-alpha-dihydrotestosterone receptor at 50 ug/mL.
Test [7] in a line: Displacement of [3H]DHT from 5-alpha-dihydrotestosterone receptor at 100 ug/mL.
The subject of test [8] is Staphylococcus epidermidis. The test can be described thus: Antimicrobial activity against Staphylococcus epidermidis after 48 hrs by agar plate dilution method. It counts as functional. A digest of the protocol:
as §1

Test [9] in a line: Displacement of [3H]DHT from 5-alpha-dihydrotestosterone receptor at 200 ug/mL.
The test system of test [10] is Cutibacterium acnes. The test is described as follows: Antimicrobial activity against Propionibacterium acnes after 48 hrs by agar plate dilution method. In kind it is functional. The gist of the method:
as §1

Turning to `C=C(C)C(CC=C(C)C)Cc1c(O)cc(O)c2c1O[C@H](c1ccc(O)cc1O)CC2=O` (some centres not stated), the figures for the inhibition in test [1], in test [3] and in test [5] were 51.4%, 86.4% and 94.2%, respectively. Further, the MIC in [2] turned out to be 2.5 µg/mL (≈ 5.89 µM); in test [4] it was 2.5 µg/mL (≈ 5.89 µM); in test [8], 10 µg/mL (≈ 23.6 µM); in test [10] it was 10 µg/mL (≈ 23.6 µM). For the same molecule, the figures for the Activity in test [6], in test [7] and in [9] were 80.3%, 85.8% and 90.1%, respectively.

For the molecule `COc1cc(C2CC(=O)c3c(O)cc(O)c(CC=C(C)C)c3O2)c(O)cc1O` (racemic) [KUSHENOL W], the MIC in test [2] and in test [4] was 10 µg/mL (≈ 25.9 µM) throughout.

Turning to `CC1(C)C=Cc2c(ccc3c2OC[C@@H](c2ccc(O)cc2O)C3)O1`, the inhibition in test [1] was found to be 32.5%; in test [3], 84.3%. The Activity in test [6] came out at 63.2%; in [7], 88.2%.

As to `C=C(C)[C@H](CCC(C)(C)O)Cc1c(O)cc(O)c2c1O[C@H](c1ccccc1O)CC2=O`, the figures for the inhibition in [1], in [3] and in test [5] were 3.2%, 54.8% and 95.4%, respectively. Further, the Activity in [6] was found to be 35%; in test [7] it was 84.9%; in [9], 89.2%.

As to `C=C(C)C(CC=C(C)C)Cc1c(O)cc(OC)c2c1O[C@H](c1ccc(O)cc1O)[C@@H](O)C2=O` (some centres not stated), the inhibition is 14% in [1], 50.9% in test [3] and 85.1% in test [5]. The values for the Activity in [6], in test [7] and in [9] were 60.2%, 81.4% and 84.2%, respectively.

For `C=C(C)C(CCC(C)(C)O)Cc1c(O)cc(O)c2c1O[C@H](c1ccc(O)cc1O)CC2=O` (some centres not stated), the figures for the inhibition in [1], in [3] and in test [5] were 3.5%, 41.3% and 82.2%, respectively. Further, the results for the Activity in test [6], in [7] and in test [9] were 43.9%, 75.4% and 83%, respectively.

On to `C=C(C)C(CC=C(C)C)Cc1c(O)cc(OC)c2c1O[C@H](c1ccc(O)cc1O)CC2=O` (some centres not stated) [KURARINONE], for which the figures for the inhibition in test [1], in test [3] and in [5] were 0.7%, 40.5% and 93.8%, respectively. The minimal inhibitory concentration (MIC) in test [2] and in [4] was 2.5 µg/mL (≈ 5.7 µM) throughout. Moreover, the Activity in test [6] is 61.1%; in test [7], 89.2%; in test [9], 88%.

For the molecule `COc1cc([C@@H]2CC(=O)c3c(cc(O)c(CC=C(C)C)c3O)O2)c(O)cc1O` [KUSHENOL V], the MIC in test [2] and in [4] was 10 µg/mL (≈ 25.9 µM) throughout.

Regarding `CC(C)=CCc1c(O)cc(O)c2c1O[C@H](c1ccc(O)cc1O)CC2=O` [LEACHIANONE G], the inhibition in test [1] stood at 25.3%; in test [3], 80.5%; in [5], 89.9%. Moreover, the results for the MIC in test [2] and in test [4] were 2.5 µg/mL (≈ 7.02 µM) and 5 µg/mL (≈ 14 µM), respectively. Moreover, the Activity in test [6] worked out at 74.2%; in test [7], 84.8%; in test [9], 94.5%.

Consider `C=C(C)C(CC=C(C)C)Cc1c(O)cc(OC)c2c1O[C@H](c1ccccc1O)CC2=O` (some centres not stated) [KUSHENOL R], for which the inhibition in test [1] came out at 4.1%; in test [3], 23.6%; in test [5], 73.5%. Further, the MIC came to 2.5 µg/mL (≈ 5.92 µM) in [2], 5 µg/mL (≈ 11.8 µM) in test [4], 5 µg/mL (≈ 11.8 µM) in test [8] and 10 µg/mL (≈ 23.7 µM) in [10]. In addition, the Activity in test [6] was 27.3%; in [7], 67.5%; in test [9] it was 82.4%.

Turning to `CC(C)=CCC(Cc1c(O)cc(O)c2c1O[C@H](c1ccc(O)cc1O)CC2=O)C(C)CO` (some centres not stated) [KUSHENOL Q], the values for the inhibition in [1], in test [3] and in test [5] were 0.9%, 34.8% and 88.5%, respectively. Further, the MIC in test [2] and in [4] was 5 µg/mL (≈ 11.3 µM) each time. The Activity in [6] was found to be 66.1%; in [7] it was 82.4%; in [9] it was 92.7%.

Turning to `C=C(C)C(CC=C(C)C)Cc1c(O)cc(OC)c2c1O[C@H](c1ccc(O)cc1OC)CC2=O` (some centres not stated), the inhibition in test [1] came to 34.1%; in test [3] it was 79.3%; in test [5], 94.7%. The MIC in test [2] came to 2.5 µg/mL (≈ 5.52 µM); in test [4], 2.5 µg/mL (≈ 5.52 µM); in test [8], 10 µg/mL (≈ 22.1 µM); in test [10], 25 µg/mL (≈ 55.2 µM). In addition, the Activity in [6] was 73.7%; in test [7], 58.9%; in [9], 58.4%.

For the molecule `C=C(C)C(CC=C(C)C)Cc1c(O)cc(O)c2c1O[C@H](c1ccccc1O)CC2=O` (some centres not stated), the inhibition came out at 21.9% in test [1], 51.4% in test [3] and 77.3% in test [5]. For the same molecule, the MIC in [2] came out at 2.5 µg/mL (≈ 6.12 µM); in test [4] it was 5 µg/mL (≈ 12.2 µM); in test [8], 5 µg/mL (≈ 12.2 µM); in test [10] it was 10 µg/mL (≈ 24.5 µM). Moreover, the Activity in [6] was determined as 60.1%; in test [7], 89.3%; in test [9] it was 89.6%.

As for `C=C(C)C(CCC(C)(C)O)Cc1c(O)cc(OC)c2c1O[C@H](c1ccc(O)cc1O)CC2=O` (some centres not stated), the inhibition was -1% in test [1], -0.2% in [3] and 11.9% in test [5]. Further, the Activity stood at 15.5% in test [6], 27.9% in test [7] and 65.8% in [9].

Regarding `C=C(C)C(CC=C(C)C)Cc1c(O)cc(OC)c2c1O[C@H](c1ccc(O)cc1)CC2=O` (some centres not stated) [KUSHENOL U], the inhibition in test [1] is 7.4%; in test [3], 50.3%; in test [5], 84.4%. The MIC in test [2], in test [4], in [8] and in test [10] was 10 µg/mL (≈ 23.7 µM) each time. In addition, the Activity in [6] was determined as 52.6%; in [7], 85.1%; in test [9], 96.9%.

Regarding `C=C(C)C(CC=C(C)C)Cc1c(O)cc(O)c2c1O[C@H](c1ccc(O)cc1O)[C@@H](O)C2=O` (some centres not stated) [KUSHENOL X], the inhibition in test [1] turned out to be 30.9%; in [3], 84.5%; in test [5] it was 96.4%. The minimum inhibitory concentration (MIC) in test [2] and in test [4] was 10 µg/mL (≈ 22.7 µM) each time. In addition, the Activity in test [6] came out at 68.9%; in test [7], 90.5%; in test [9], 88.6%.

On to `CC(C)=CCc1c(O)cc(O)c2c1O[C@H](c1ccccc1O)CC2=O` [KUSHENOL S], for which the results for the inhibition in test [1], in test [3] and in test [5] were 7.3%, 22.9% and 37.4%, respectively. Besides, the MIC in test [2] and in test [4] was 5 µg/mL (≈ 14.7 µM) each time. Also, the results for the Activity in test [6], in [7] and in test [9] were 37.8%, 47.7% and 70%, respectively.

The record behind these values is ChEMBL document CHEMBL1144146, “Antibacterial and antiandrogen flavonoids from Sophora flavescens” (1999).
